Measured values pooled from the literature.
Protocols differ between the studies behind these lines.
Target: LIM domain kinase 1 (LIMK1, Homo sapiens, UniProt P53667)

SMILES | effect on | action | method | tested at | endpoint | value
Cn1cnc(Br)c1C1=CN(c2ncnc3[nH]cnc23)CCS1 | enzyme activity | inhibitor | radiometric | 50 nM | inhibition | 15.2%
O=C1Nc2ccc(Cl)cc2C1=Cc1cc(Cl)c(O)c(Cl)c1 | cell-free assay | – | – | 0.5 µM | remaining signal | 83.7%
Cc1ccc(C(=O)Nc2ccc(CN3CCN(C)CC3)c(C(F)(F)F)c2)cc1C#Cc1cnc2cccnn12 | enzyme activity | inhibitor | – | 23.5 nM | remaining activity | 99%
CCOC(=O)c1cc2cc(-c3cc(C(=O)NCc4ccc(C(=O)O)cc4)nn3C)ccc2[nH]1 | cell-free assay | – | competition with immobilised ligand | 0.1 µM | remaining binding | 100%
O=C1NC(=O)c2cc(Nc3ccc(F)cc3)c(Nc3ccc(F)cc3)cc21 | cell-free assay | – | – | 0.5 µM | remaining signal | 95.9%
O=C(Nc1cccnn1)N1CC(C/C=C/c2cncc(Oc3ccc(C(F)(F)F)cn3)n2)C1 | cell-free assay | – | competition with immobilised ligand | 1 µM | remaining binding | 88%
CNC(=O)c1cc(Oc2ccc(NC(=O)Nc3ccc(Cl)c(C(F)(F)F)c3)cc2)ccn1 | enzyme activity | inhibitor | – | 0.3 µM | inhibition | 29%
Nc1ncnc2occ(-c3ccc(NC(=O)Nc4cc(C(F)(F)F)ccc4F)cc3)c12 | cell-free assay | inhibitor | – | 20 µM | remaining signal | 7.6%
Cc1sc(C(=O)NC2COC2)cc1-n1cc(NC(=O)Nc2c(F)cccc2Cl)cn1 | enzyme activity | inhibitor | – | 10 µM | remaining activity | 105%
CSc1cccnc1N1CCN(Cc2nc3ccccc3[nH]2)CC1 | cell-free assay | – | competition with immobilised ligand | 1 µM | remaining binding | 100%
CCCS(=O)(=O)Nc1ccc(F)c(C(=O)c2c[nH]c3ncc(-c4ccc(Cl)cc4)cc23)c1F | enzyme activity | inhibitor | – | 1 µM | inhibition | < 10%
O=C(O)[C@@H]1[C@@H](Cn2nnc3ccccc3c2=O)CC[C@H]1C(=O)c1ccc(OCCC2CCOCC2)cc1 | cell-free assay | – | competition with immobilised ligand | 1 µM | remaining binding | 100%
CCN(CC)CCNC(=O)c1c(C)[nH]c(/C=C2\C(=O)Nc3ccc(F)cc32)c1C | enzyme activity | inhibitor | – | 10 µM | inhibition | 39%
CC(C)(C)c1nc2c(s1)c1nc(N)ncc1c1ccc(NS(=O)(=O)c3c(F)cccc3F)c(F)c12 | enzyme activity | inhibitor | radiometric | 1 µM | remaining activity | 100%
O=C(Nc1cnn(-c2csc(C(=O)NC3COC3)c2)c1)Nc1ccccc1Cl | enzyme activity | inhibitor | – | 5 µM | remaining activity | 96.2%
Oc1ccc(-c2nc(-c3ccncc3)c(-c3ccc(F)cc3)[nH]2)cc1 | cell-free assay | – | – | 0.5 µM | remaining signal | 91.4%
CN1CCN(c2cnc3c(C4CCN(C(=O)c5ccc(OC(F)(F)F)cc5N)CC4)ncnc3c2)CC1 | cell-free assay | – | competition with immobilised ligand | 1 µM | remaining binding | 100%
CNC(=O)c1cc2c(Oc3ccc(NC(=O)C4(C(=O)Nc5ccc(F)cc5)CC4)cc3)ccnc2cc1OC | enzyme activity | inhibitor | radiometric | 1 µM | inhibition | 74%
Nc1nc(Nc2ccc(S(N)(=O)=O)cc2)nn1C(=O)c1c(F)cccc1F | cell-free assay | – | – | 0.5 µM | remaining signal | 16.6%
CN([C@@H]1CCc2c(CC(=O)O)c3ccccc3n2C1)S(=O)(=O)c1ccc(F)cc1 | cell-free assay | – | competition with immobilised ligand | 1 µM | remaining binding | 100%
